Measurements published in paper PMC5470083 (Molecular imaging, 2016).
Where two headings read alike, the source gives them in different places. Marks after values point to notes of the source that are not given here.

Key:
tau (NFTs) [1] = biological target: T1, tau (NFTs) (Homo sapiens, UniProt P10636); assay type: binding; settings: 1 µmol/L compound, human AD slices, n = 3
Target sequence in this assay (P10636 623-708 limits assumed): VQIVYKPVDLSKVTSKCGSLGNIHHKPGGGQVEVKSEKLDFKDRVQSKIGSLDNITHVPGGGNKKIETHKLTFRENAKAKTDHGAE

Aβ fibrils = settings: read-out: Ki for Aβ fibrils; reported values; ref [3],[13]; cited from earlier work
[2] = Biodistribution in normal NMRI mice; assay type: in vivo, mouse; settings: for %ID/g Blood / %ID/g Bone / %ID/g Brain / %ID/g Cerebellum / %ID/g Cerebrum / %ID/g Heart / %ID/g Kidneys / %ID/g Liver / %ID/g Lungs / %ID/g Muscle / %ID/g Pancreas / %ID/g Spleen: iv
How it was run: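 Healthy male NMRI mice (30-40 g) under 2.5% isoflurane in O2 received about 0.9 MBq of 18F-labelled tracer by tail vein. They were decapitated at 2, 10, 30 and 60 min PI (n = 4/time point). Blood and organs were weighed and γ-counted. Blood, bone and muscle were taken as 7%, 12% and 40% of body mass. Blood clearance was calculated as the 2 min to 60 min activity ratio.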

[3] = Plasma radiometabolite analysis; assay type: in vivo, mouse; settings: normal mice
How it was run: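 NMRI mice under isoflurane (2.5% in O2) received about 3.7 MBq of 18F-labelled tracer via a lateral tail vein. They were decapitated at 2, 10, 30 or 60 min PI (n = 3/time point). EDTA blood was kept on ice and spun at 2330 ×g for 10 min. Plasma (0.5 mL) was spiked with 10 µg authentic unlabelled compound and run on C18 HPLC. Fractions were γ-counted for % intact tracer, reported as mean ± SD.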

[4] = Perfused brain radiometabolite analysis; assay type: in vivo, mouse; settings: normal mice
tau (NFTs) [5] = biological target: T1, tau (NFTs); assay type: binding
Target sequence in this assay (P10636 623-695 limits assumed): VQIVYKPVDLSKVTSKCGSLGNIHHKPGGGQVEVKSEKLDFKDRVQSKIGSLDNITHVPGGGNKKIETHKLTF

Aβ = Aβ (Homo sapiens, UniProt P05067); assay: In vitro autoradiography binding inhibition of [11C]PiB on human AD brain slices
PHF tau = PHF tau (Homo sapiens, UniProt P10636); assay type: binding
amyloid plaques = amyloid plaques (Homo sapiens, UniProt P05067); assay type: binding
NFTs = settings: autoradiography on human AD brain tissue sections; ref [8],[11]; cited from earlier work
[6] = read-out: % Block ± SD of tracer binding

Aβ, sequence (P05067 672-711 limits assumed): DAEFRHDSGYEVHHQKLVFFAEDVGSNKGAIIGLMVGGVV
amyloid plaques, sequence (P05067 672-711 limits assumed): as above
PHF tau, sequence (P10636 623-695 limits assumed): as the sequence (P10636 623-695 limits assumed) above

## CNc1ccc(-c2ccc3ccccc3n2)cc1 [BF-158, N-Methyl-4-(quinolin-2-yl)benzenamine]
Tau (NFTs) [1]; tracer 40 nmol/L [18F]T808
  % Block ± SD of tracer binding: 93 ± 0.0%
Aβ fibrils
  Ki: > 5000 nM

## FCCC1CCN(c2ccn3c(n2)nc2ccccc23)CC1 [T808, 2-[4-(2-fluoroethyl)piperidin-1-yl]pyrimido[1,2-a]benzimidazole]
[2]; blood, 2 min PI
  %ID/g Blood: 1.8 ± 0.1 %ID/g
[2]; blood, 2 min to 60 min activity ratio
  2/60 min activity ratio Blood (clearance from blood): 2.7
[2]; blood, 10 min PI
  %ID/g Blood: 2.0 ± 0.2 %ID/g
[2]; blood, 30 min PI
  %ID/g Blood: 1.5 ± 0.1 %ID/g
[2]; blood, 60 min PI
  %ID/g Blood: 0.7 ± 0.1 %ID/g
[2]; 2 min PI
  %ID/g Bone: 2.6 ± 0.6 %ID/g
  %ID/g Cerebellum: 5.2 ± 0.5 %ID/g
  %ID/g Cerebrum: 4.9 ± 0.5 %ID/g
  %ID/g Heart: 3.2 ± 0.4 %ID/g
  %ID/g Kidneys: 26.3 ± 1.7 %ID/g
  %ID/g Liver: 11.8 ± 2.4 %ID/g
  %ID/g Lungs: 4.8 ± 0.6 %ID/g
  %ID/g Muscle: 1.5 ± 0.5 %ID/g
  %ID/g Pancreas: 7.3 ± 2.4 %ID/g
  %ID/g Spleen: 16.6 ± 6.7 %ID/g
[2]; 10 min PI
  %ID/g Bone: 4.2 ± 0.6 %ID/g
  %ID/g Cerebellum: 1.0 ± 0.6 %ID/g
  %ID/g Cerebrum: 1.0 ± 0.1 %ID/g
  %ID/g Heart: 2.3 ± 0.3 %ID/g
  %ID/g Kidneys: 12.7 ± 1.7 %ID/g
  %ID/g Liver: 15.1 ± 1.6 %ID/g
  %ID/g Lungs: 3.0 ± 0.3 %ID/g
  %ID/g Muscle: 1.0 ± 0.2 %ID/g
  %ID/g Pancreas: 4.0 ± 2.0 %ID/g
  %ID/g Spleen: 4.9 ± 0.6 %ID/g
[2]; 60 min PI
  %ID/g Bone: 9.2 ± 6.1 %ID/g
  %ID/g Cerebellum: 0.5 ± 0.2 %ID/g
  %ID/g Cerebrum: 0.2 ± 0.0 %ID/g
  %ID/g Heart: 0.8 ± 0.1 %ID/g
  %ID/g Kidneys: 3.6 ± 1.7 %ID/g
  %ID/g Liver: 4.2 ± 0.7 %ID/g
  %ID/g Lungs: 0.9 ± 0.2 %ID/g
  %ID/g Muscle: 3.5 ± 5.5 %ID/g
  %ID/g Pancreas: 1.2 ± 0.3 %ID/g
  %ID/g Spleen: 1.3 ± 0.3 %ID/g
[2]; brain, 2 min PI
  %ID/g Brain: 4.9 ± 0.5 %ID/g
[2]; brain, 2 min to 60 min activity ratio
  2/60 min activity ratio Brain: 18.2
[2]; brain, 10 min PI
  %ID/g Brain: 0.9 ± 0.3 %ID/g
[2]; brain, 30 min PI
  %ID/g Brain: 0.4 ± 0.0 %ID/g
[2]; brain, 60 min PI
  %ID/g Brain: 0.3 ± 0.0 %ID/g
[2]; 30 min PI
  %ID/g Cerebellum: 0.6 ± 0.1 %ID/g
  %ID/g Cerebrum: 0.4 ± 0.0 %ID/g
  %ID/g Heart: 1.7 ± 0.0 %ID/g
  %ID/g Kidneys: 9.2 ± 2.3 %ID/g
  %ID/g Liver: 8.3 ± 1.2 %ID/g
  %ID/g Lungs: 1.8 ± 0.2 %ID/g
  %ID/g Muscle: 0.8 ± 0.1 %ID/g
  %ID/g Pancreas: 2.2 ± 0.5 %ID/g
  %ID/g Spleen: 2.4 ± 0.4 %ID/g
[3]; 2 min after injection, n = 3
  Mean % ± SD of intact tracer, plasma: 65 ± 8%
[3]; 2 min after injection, n = 3, listed as [^18F]T808
  Mean % ± SD of intact tracer, plasma: 65%
[3]; 10 min after injection, n = 3
  Mean % ± SD of intact tracer, plasma: 34 ± 3%
[3]; 30 min after injection, n = 3
  Mean % ± SD of intact tracer, plasma: 29 ± 3%
[3]; 30 min after injection, n = 3, listed as [^18F]T808
  Mean % ± SD of intact tracer, plasma: 29%
[3]; 60 min after injection, n = 3
  Mean % ± SD of intact tracer, plasma: 26 ± 12%
[4]; 10 min after injection, n = 3
  Mean % ± SD of intact tracer, perfused brain: 88 ± 2%
[4]; 10 min after injection, n = 3, listed as [^18F]T808
  Mean % ± SD of intact tracer, perfused brain: 88%
[4]; 60 min after injection, n = 3
  Mean % ± SD of intact tracer, perfused brain: 34 ± 10%
[4]; 60 min after injection, n = 3, listed as [^18F]T808
  Mean % ± SD of intact tracer, perfused brain: 34%
Tau (NFTs) [1]; tracer 7 nmol/L [18F]T808
  % Block ± SD of tracer binding: 89 ± 0.0%
Tau (NFTs) [5]; 1 µmol/L compound, tracer 28 nmol/L [18F]T807, human AD slices, n = 3
  % Block ± SD of tracer binding: 90 ± 10^b %
Tau (NFTs) [5]; [6]
  inhibition at 1 µM: 90%
Aβ; 1 µmol/L compound, tracer 66 nmol/L [11C]PiB, human AD slices, n = 3
  % Block ± SD of tracer binding: 17 ± 0.0%
Aβ; [6]
  inhibition at 1 µM: 17%
Aβ; read-out: Inhibition of [11C]PiB binding, summary statements
  inhibition at 1 µM: < 17%
PHF tau
  Ki: 9.4 nM
Amyloid plaques
  Ki: > 4400 nM
NFTs
  Kd: 22 nM
  fold higher binding affinity for NFTs over Aβ: 27 fold
